Measurements reported in ChEMBL document CHEMBL4033800, “Further Developments of the Phenyl-Pyrrolyl Pentane Series of Nonsteroidal Vitamin D Receptor Modulators as Anticancer Agents” (J Med Chem, 2018).
Activity calls are given as the source filed them. The rule behind the calls is not given here.

Key:
[1] = tested on: MCF7; assay: Antiproliferative activity against human MCF7 cells after 48 hrs by MTT assay; assay type: functional, cell-based; settings: MCF7, 48 h
[2] = tested on: L02; assay: Antiproliferative activity against human L02 cells after 48 hrs by MTT assay; assay type: cell-based; settings: L02, 48 h
[3] = tested on: PC-3; assay: Antiproliferative activity against human PC3 cells after 48 hrs by MTT assay; assay type: functional, cell-based; settings: PC-3, 48 h
[4] = tested on: Caco-2; assay: Antiproliferative activity against human Caco2 cells after 48 hrs by MTT assay; assay type: functional, cell-based; settings: Caco-2, 48 h
[5] = tested on: HepG2; assay: Antiproliferative activity against human HepG2 cells after 48 hrs by MTT assay; assay type: functional, cell-based; settings: HepG2, 48 h
[6] = tested on: MCF7; assay: Induction of apoptosis in human MCF7 cells assessed as late apoptotic cells at 1 uM after 24 hrs by Annexin V-FITC/propidium iodide-staining based flow cytometry (reference value: 0.062%); assay type: functional
[7] = target: T1, Vitamin D3 receptor (Homo sapiens) (UniProt P11473); assay: Transactivation of human GAL4-fused VRD expressed in HEK293 cells co-transfected with human RXRalpha/VDRE after 24 hrs by dual luciferase reporter gene assay; assay type: cell-based
T1 sequence (whole entry): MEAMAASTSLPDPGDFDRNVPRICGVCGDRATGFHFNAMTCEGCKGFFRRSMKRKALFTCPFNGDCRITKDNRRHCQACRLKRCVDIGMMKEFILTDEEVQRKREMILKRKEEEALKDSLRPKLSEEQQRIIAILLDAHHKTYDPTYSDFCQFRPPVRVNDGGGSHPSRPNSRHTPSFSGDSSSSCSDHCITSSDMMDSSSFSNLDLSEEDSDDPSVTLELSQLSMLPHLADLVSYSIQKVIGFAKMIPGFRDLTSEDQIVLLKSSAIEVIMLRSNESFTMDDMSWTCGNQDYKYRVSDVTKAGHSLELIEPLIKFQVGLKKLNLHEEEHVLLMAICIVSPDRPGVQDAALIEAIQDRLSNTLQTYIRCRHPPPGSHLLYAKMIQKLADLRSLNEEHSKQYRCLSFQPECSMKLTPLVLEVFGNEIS

[8] = tested on: MCF7; assay: Induction of apoptosis in human MCF7 cells assessed as early apoptotic cells at 1 uM after 24 hrs by Annexin V-FITC/propidium iodide-staining based flow cytometry (reference value: 1.74%); assay type: functional
[9] = tested on: MCF7; assay: Induction of apoptosis in human MCF7 cells assessed as necrotic cells at 1 uM after 24 hrs by Annexin V-FITC/propidium iodide-staining based flow cytometry (reference value: 0.031%); assay type: functional
[10] = tested on: MCF7; assay: Induction of cell cycle arrest in human MCF7 cells assessed as accumulation at S phase at 1 uM after 24 hrs by propidium iodide-staining based flow cytometry (reference value: 31.55%); assay type: functional
[11] = target: T2, Vitamin D3 receptor (Homo sapiens, UniProt P11473); assay: Displacement of fluormone VDR red from human full length VDR after 4 hrs by fluorescence polarization assay
T2 sequence (P11473 whole entry): T1 sequence (whole entry)

[12] = tested on: Mus musculus; assay: Hypercalcemic effect in ICR mouse at 0.5 to 5 mg/kg/day, ip administered for 7 days measured on day 8 post-dose by MTB-based assay relative to control; assay type: ADME, organism-based; settings: in vivo, 168 h
Procedure, shortened: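 Mice were dosed i.p. over a 7-day period and serum calcium was then measured. Each dose level was compared with a vehicle-treated control group (saline cited as the comparator). Data are mean ± SEM, n = 6 per group. Significance versus vehicle was reported at p < 0.05, 0.01 and 0.001.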

[13] = tested on: MCF7; assay: Induction of apoptosis in human MCF7 cells assessed as viable cells at 1 uM after 24 hrs by Annexin V-FITC/propidium iodide-staining based flow cytometry (reference value: 98.2%); assay type: functional; settings: MCF7, 24 h, read-out: Activity
[14] = tested on: MCF7; assay: Induction of cell cycle arrest in human MCF7 cells assessed as accumulation at G0/G1 phase at 1 uM after 24 hrs by propidium iodide-staining based flow cytometry (reference value: 56.03%); assay type: functional
[15] = tested on: MCF7; assay: Induction of cell cycle arrest in human MCF7 cells assessed as accumulation at G2/M phase at 1 uM after 24 hrs by propidium iodide-staining based flow cytometry (reference value: 12.41%); assay type: functional
[16] = tested on: HepG2; assay: Induction of cell cycle arrest in human HepG2 cells at 1 uM after 24 hrs by propidium iodide-staining based flow cytometry; assay type: functional
[17] = Half life in Sprague-Dawley rat at 5 mg/kg, iv by HPLC analysis; assay type: ADME, organism-based; settings: in vivo
Procedure, shortened: (§1)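 Male Sprague-Dawley rats (180−220 g), 4 per group, dosed at 5 mg/kg i.v., 20 mg/kg i.p. or 20 mg/kg p.o. Parameters given as mean ± SD (n = 4).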

[18] = AUC in Sprague-Dawley rat at 20 mg/kg, po measured up to 48 hrs post administration by HPLC analysis; assay type: ADME, organism-based; design: time < 48 hr, dose 20 mg/kg, route oral; settings: in vivo; procedure, shortened: as §1
[19] = Clearance in Sprague-Dawley rat at 20 mg/kg, ip by HPLC analysis; assay type: ADME, organism-based; settings: in vivo; procedure, shortened: as §1
[20] = Bioavailability in Sprague-Dawley rat at 20 mg/kg, ip measured up to 48 hrs after administration by HPLC analysis; assay type: ADME, organism-based; settings: in vivo; procedure, shortened: as §1
[21] = Half life in Sprague-Dawley rat at 20 mg/kg, po by HPLC analysis; assay type: ADME, organism-based; settings: in vivo; procedure, shortened: as §1
[22] = AUC in Sprague-Dawley rat at 20 mg/kg, ip measured up to 48 hrs post administration by HPLC analysis; assay type: ADME, organism-based; design: time < 48 hr, dose 20 mg/kg, route intraperitoneal; settings: in vivo; procedure, shortened: as §1
[23] = AUC in Sprague-Dawley rat at 5 mg/kg, iv measured up to 48 hrs post administration by HPLC analysis; assay type: ADME, organism-based; design: dose 5 mg/kg, time < 48 hr, route intravenous; settings: in vivo; procedure, shortened: as §1
[24] = Clearance in Sprague-Dawley rat at 20 mg/kg, po by HPLC analysis; assay type: ADME, organism-based; settings: in vivo; procedure, shortened: as §1
[25] = MRT in Sprague-Dawley rat at 20 mg/kg, ip by HPLC analysis; assay type: ADME, organism-based; settings: in vivo; procedure, shortened: as §1
[26] = Oral bioavailability in Sprague-Dawley rat at 20 mg/kg measured up to 48 hrs after administration by HPLC analysis; assay type: ADME, organism-based; settings: in vivo; procedure, shortened: as §1
[27] = Half life in Sprague-Dawley rat at 20 mg/kg, ip by HPLC analysis; assay type: ADME, organism-based; settings: in vivo; procedure, shortened: as §1
[28] = MRT in Sprague-Dawley rat at 5 mg/kg, iv by HPLC analysis; assay type: ADME, organism-based; settings: in vivo; procedure, shortened: as §1
[29] = MRT in Sprague-Dawley rat at 20 mg/kg, po by HPLC analysis; assay type: ADME, organism-based; settings: in vivo; procedure, shortened: as §1
[30] = Clearance in Sprague-Dawley rat at 5 mg/kg, iv measured up to 48 hrs post administration by HPLC analysis; assay type: ADME, organism-based; settings: in vivo; procedure, shortened: as §1

SMILES	IC50 [1]	IC50 [2]	IC50 [3]	IC50 [4]	IC50 [5]	Activity [6]	Activity [8]	Activity [9]	Activity [10]	IC50 [11]	viability at 1 µM [13]	Activity [14]	Activity [15]	also measured
CCOC(=O)CN(C)C(=O)c1ccc(C(CC)(CC)c2ccc(OCCC(O)(CC)CC)c(C)c2)n1CC	3.21 µM	1.99 µM	7.14 µM	30.3 µM	25.3 µM									
CCn1c(C(=O)Nc2cccc(C(F)(F)F)c2)ccc1C(CC)(CC)c1ccc(OCCC(O)(CC)CC)c(C)c1	> 50 µM	> 50 µM	23.8 µM	> 50 µM	> 50 µM									
CCn1c(C(=O)N(C)CC(=O)O)ccc1C(CC)(CC)c1ccc(OCCC(O)(CC)CC)c(C)c1	0.079 µM	2.15 µM	2.25 µM	2.74 µM	5.71 µM	3.66%	8.42%	0.17%	27.68%	0.873 µM	87.8%	61.76%	10.57%	Activity [7]: Dose-dependent effect; Activity [12]: Non-Toxic; Activity [16]: Active
CCn1c(C(=O)N(C)CCO)ccc1C(CC)(CC)c1ccc(OCCC(O)(CC)CC)c(C)c1	2.87 µM	2.05 µM	3.09 µM	0.074 µM	0.51 µM									
CCn1c(C(=O)NC(CC(=O)O)C(=O)OC)ccc1C(CC)(CC)c1ccc(OCCC(O)(CC)CC)c(C)c1 (configuration not stated)	10.2 µM	7.59 µM	11.2 µM	25.2 µM	10.7 µM									
CCn1c(C(=O)NC(C)CO)ccc1C(CC)(CC)c1ccc(OCC(O)C(C)(C)C)c(C)c1 (configuration not stated)	2.8 µM	17.4 µM	17.4 µM	> 50 µM		2.78%	7.58%	0.15%	24.45%	0.228 µM	89.5%	63.03%	12.52%	half-life [17]: 2.44 h; AUC at 48 h [18]: 13500 ng·h/mL; CL/F [19]: 13.5 mL/min; bioavailability [20]: 46.2%; half-life [21]: 6.89 h; AUC at 48 h [22]: 24800 ng·h/mL; AUC at 48 h [23]: 13400 ng·h/mL; CL/F [24]: 25 mL/min; MRT [25]: 8.15 h; bioavailability [26]: 25.2%; half-life [27]: 3.96 h; MRT [28]: 2.82 h; MRT [29]: 10.8 h; clearance [30]: 6.83 mL/min
